Calb FLC – C. albicans growth modulation with fluconazole; 0.57% of 300,000 active; C. albicans CaCi-2 (fluconazole-resistant clinical isolate) + fluconazole, Alamar Blue growth, 48 h; growth inhibition, % (no concentration beside the values);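 active means growth inhibition above about 58% in most replicates, limit read from the data, passing the limit was not always enough; inconclusive means exactly half the replicates above a set limit; inactive means most replicates below a set limit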;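 further: all wells also contain fluconazole at 8 µg/ml as a sub-toxic cotreatment; 0% = median of DMSO wells and 100% = median of geldanamycin control wells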
T cruzi inh – T. cruzi replication inhibition. T. cruzi beta-gal in NIH3T3, luminescence, 90 h. inhibition, % (concentration not given with the values). 1.4% of 300,000 active. AID 1885;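 active means mean inhibition across valid replicates above about 55%, limit read from the data; inconclusive means mean below that limit but half or more replicates reach it; inactive means mean below it, under half of replicates reach it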;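 further: signal also drops with host cell toxicity which is not excluded here; 0% = plate median of DMSO wells and 100% = zero luminescence signal; higher percent means less beta-gal luminescence so fewer parasites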
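Assay system: NIH/3T3 fibroblasts plus reporter T. cruzi. Amount: NIH/3T3 cells, 5,000 per well. Buffer or medium: DMEM, 2% fetal bovine serum. Doses: compound pinned at 50 nL/well, DMSO. Schedule: ≥90 h infection period, 3 h prior cell attachment. Signal: luminescent β-galactosidase signal after 60 min lysis. Read-out: parasite load inhibition, %.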
SKKanGAS inh – SKKanGAS growth inhibition. S. pyogenes SKKanGAS, kanamycin growth, BacTiter-Glo, 6 h. 1.3% of 300,000 active. inhibition, % at 7.5 µM;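 active means mean replicate score, as percent of positive control median, at least 50; inconclusive means mean below 50 but one replicate at or above 50; inactive means mean and every replicate below 50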;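 further: strain carries kanamycin resistance gene driven by streptokinase promoter and grows in 40 µg/ml kanamycin; loss of luminescence reflects streptokinase promoter inhibition or plain growth inhibition; 0% = median of DMSO wells and 100% = positive control at its reference dose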
CSC inhib – blocks cancer stem cells. cancer stem cell-like cells viability, luminescence. inhibition, % at 7.5 µM. 1.1% of 300,000 active. AID 2717; in the data active means inhibition above about 75%; inconclusive means no clear call, values can overlap the other calls; tested in HMLE shEcad cells
Beta cell apopt – blocks beta cell apoptosis | protection from apoptosis, % (no concentration beside the values) | AID 435005 | INS-1E cytokine-induced death, ATP luminescence, 48 h; percent of positive-control rescue, neutral wells zero | 0.8% of 300,000 active;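 active means Every replicate reaches about 75%, or at least half do and their mean reaches it too, limit read from the data; inconclusive means At least half of replicates reach the limit but their mean does not; inactive means Under half of replicates reach the limit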;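 further: 0% = cytokine-treated negative control wells and 100% = positive control rescue; higher means more ATP so stronger rescue from cytokine killing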
Mdm2-MdmX inh – human Mdm2/MdmX binding inhibition; SaOS-2 split-luciferase Mdm2/MdmX complementation, luminescence; AID 485346; inhibition, % at 8 µM; O15151+Q00987; 3% of 330,000 active;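 active means inhibition of at least 50% at 8 µM in the primary screen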
Target sequence (O15151 whole entry, looked up): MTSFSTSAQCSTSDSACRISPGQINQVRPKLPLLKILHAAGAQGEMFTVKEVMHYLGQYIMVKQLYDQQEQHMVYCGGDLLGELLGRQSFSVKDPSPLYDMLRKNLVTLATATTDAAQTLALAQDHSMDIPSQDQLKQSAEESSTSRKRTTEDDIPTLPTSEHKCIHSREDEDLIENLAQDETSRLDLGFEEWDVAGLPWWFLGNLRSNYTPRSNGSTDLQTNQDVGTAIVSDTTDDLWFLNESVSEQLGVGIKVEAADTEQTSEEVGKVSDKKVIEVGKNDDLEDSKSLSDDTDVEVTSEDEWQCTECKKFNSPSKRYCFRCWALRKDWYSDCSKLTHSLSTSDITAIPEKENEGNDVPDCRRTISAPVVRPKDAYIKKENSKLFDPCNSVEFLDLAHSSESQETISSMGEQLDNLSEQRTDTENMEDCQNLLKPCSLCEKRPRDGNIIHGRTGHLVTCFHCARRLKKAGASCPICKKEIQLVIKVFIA
Target sequence (Q00987 whole entry, looked up): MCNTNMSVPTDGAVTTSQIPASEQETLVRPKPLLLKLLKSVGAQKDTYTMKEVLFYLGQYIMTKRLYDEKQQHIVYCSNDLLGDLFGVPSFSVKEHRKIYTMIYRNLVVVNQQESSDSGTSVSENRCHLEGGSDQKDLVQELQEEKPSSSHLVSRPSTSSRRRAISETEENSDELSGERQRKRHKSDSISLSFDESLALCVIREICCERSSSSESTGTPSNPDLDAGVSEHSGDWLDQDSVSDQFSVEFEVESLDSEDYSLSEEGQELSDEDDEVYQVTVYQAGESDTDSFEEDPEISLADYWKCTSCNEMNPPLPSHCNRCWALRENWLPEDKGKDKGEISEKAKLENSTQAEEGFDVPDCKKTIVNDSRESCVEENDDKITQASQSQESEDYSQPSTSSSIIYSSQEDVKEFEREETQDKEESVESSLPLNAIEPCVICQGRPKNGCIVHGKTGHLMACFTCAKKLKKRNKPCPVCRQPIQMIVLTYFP
Mdm2-MdmX conf – confirmation of human Mdm2/MdmX interaction inhibitors; 55% of 10,000 active; Mdm2-MdmX binding, luminescent assay; shares compounds with Mdm2-MdmX inh; inhibition, % at 8 µM; in the data active means inhibition above about 40%
Full FLuc ctr – inhibits full-length luciferase, flagging false Mdm2/MdmX hits; inhibition, % at 8 µM; SaOS-2 full-length luciferase counterscreen, luminescence; shares compounds with Mdm2-MdmX inh; AID 504607; 77% of 6,200 active;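 active means mean inhibition at 8 µM reaching about 37%, which flags the compound as non-specific, limit read from the data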;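 further: p53-null SaOS-2 cells with luciferase driven by a doxycycline-inducible promoter; compound on cells about two nights before reading with doxycycline added after day one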
* hit, by the source's call; ? = inconclusive; nt = no result given. The list is not random: actives were taken first. Their share in the collection is about 5.7%.

SMILES	Calb FLC	T cruzi inh	SKKanGAS inh	CSC inhib	Beta cell apopt	Mdm2-MdmX inh	Mdm2-MdmX conf	Full FLuc ctr
CC(=O)c1c(C)[nH]c(C(=O)Nc2cccc(S(=O)(=O)N3CCCCC3)c2)c1C	nt	nt	nt	-1	-1	72*	36	nt
O=C(NN1CCOCC1)c1cc(S(=O)(=O)Nc2cccc(C(F)(F)F)c2)ccc1Cl	7	-12	1	nt	8	-33	nt	nt
CCC(=O)Nc1ccc(NC(=S)NC(=O)c2oc3ccccc3c2C)cc1	-18	-1	-2	-8	-6	72*	-17	nt
CCN(CC)c1nc(-c2ccccc2)nc2ccccc12	-21	16	-3	18	4	-12	nt	nt
Cc1ccc(S(=O)(=O)N2CCN(C(=O)CSC3CCCC3)CC2)c(C)c1	5	10	6	-5	0	55*	12	nt
C=CCOc1ccc(C(=O)Nc2ccccc2C(=O)NCc2cccnc2)cc1	6	0	0	-3	0	58*	55*	61*
COc1ccc(OC)c(Nc2c3c(nc4ccccc24)CCC3)c1	7	59*	-3	57	14	51*	62*	79*
CC1CCCCC1NC(=S)NC(=O)c1sc2ccccc2c1Cl (stereo not given)	-22	-1	5	0	-2	9	nt	nt
COc1ccc(-c2csc3nc(-c4ccccc4OC)oc(=O)c23)cc1	nt	-65	nt	64	9	59*	24	nt
COc1ccc(N2CCN(C(=O)CC(C)S(=O)(=O)c3ccc4c(c3)NC(=O)CO4)CC2)cc1 (stereo not given)	-4	6	2	-5	-3	32	nt	nt
C=CCN1C(=O)[C@@H]2Cc3c([nH]c4ccccc34)C(c3cc(OC)c(OC)c(OC)c3)N2C1=S (stereo not given in full)	4	20	25	28	7	51*	22	nt
O=C(N/N=C(\Cc1ncc[nH]1)c1ccccc1)c1ccncc1	8	18	-3	79*	101*	67*	63*	30
O=C(CN1C(=O)c2ccccc2S1(=O)=O)c1ccccc1Cl	12	-1	9	15	nt	58*	55*	82*
CCOC(=O)[C@H]1[C@H]2COc3ccc(C)cc3[C@@H]2N2C(=O)CN(CC3CCCO3)C(=O)[C@@]12C (stereo not given in full)	nt	nt	nt	7	5	10	nt	nt
Cc1cc(C)c(NC(=O)CS(=O)CC(=O)Nc2ccc(-n3cnnn3)c(C)c2)c(C)c1 (stereo not given)	8	-13	2	9	-1	19	nt	nt
C/C(=N\NC(=O)c1nnn(-c2nonc2N)c1-c1cccs1)c1ccc(C)cc1	0	1	1	-2	2	71*	2	nt
Cc1cccc(NC(=O)c2sc3nc4c(c(-c5cccs5)c3c2N)CN(C)CC4)c1	-7	40	21	-13	-1	21	nt	nt
c1cncc(CNc2ncnc3ccc(-c4ccoc4)cc23)c1	nt	nt	nt	-2	-11	70*	69*	51*
O=C(Nc1cc(Cl)ccn1)C1(c2ccccc2)CC1(Cl)Cl (stereo not given)	3	nt	39	17	8	0	nt	nt
OCCNC(=S)NCCc1ccccc1	-7	-6	0	4	5	-20	nt	nt
CCC(CC)C1C(C#N)=C(N)Oc2n[nH]c(C)c21 (stereo not given)	-9	-7	-6	12	-4	52*	3	nt
C[C@H](CO)N1C[C@H](C)[C@@H](CN(C)S(=O)(=O)c2ccc(F)cc2)Oc2c(NS(=O)(=O)c3ccccc3)cccc2C1=O	nt	nt	nt	nt	nt	9	nt	nt
OC(COc1cccc2ccccc12)CN1CCCC1 (stereo not given)	27	14	-4	nt	-2	29	nt	nt
COc1ccc(Cn2c(SCc3ccc(C)cc3)nc3cc(OC)c(OC)cc3c2=N)cc1Cl	22	43	102*	103*	110*	94*	100*	51*
CC(C)c1nc(SCC(=O)Nc2nc3c(s2)CCCC3)c2ccccc2n1	-11	35	9	-11	-6	85*	64*	45*
COc1ccc(C(=O)/C=C/C(=O)N(Cc2ccccc2OC)C(C(=O)NC2CCCCC2)c2ccncc2)c(O)c1 (stereo not given)	-2	23	2	nt	7	-12	nt	nt
